Measurements as given in ChEMBL document CHEMBL1129609, “Synthesis and antiviral activity evaluation of some new aminoadamantane derivatives. 2” (1996).
Values after ≈ are worked out from the molar mass of the structure shown.

Tests used:
Assay type in all cases: functional
Vero [1] = assay: Antiviral activity of compound was tested against Coxsackie B4 virus infected vero cell lines.; settings: Chlorocebus sabaeus
Summary of the method: (§1)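 Vero (African green monkey kidney), HeLa (human epithelial) or HEL (human embryonic lung) cell monolayers infected with the virus. Readout is the minimum inhibitory concentration that reduces virus-induced cytopathicity by 50%. Values are averages of at least two separate experiments.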

HEL [2] = assay: Antiviral activity of compound was tested against HCMV virus infected HEL cell lines.; settings: Homo sapiens; summary of the method: as §1
HEF [3] = assay: Antiviral activity of compound was tested against vaccinia virus infected HEF cell lines.; settings: Homo sapiens
Summary of the method: (§2)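 Human embryonic fibroblasts, from embryonic lung or embryonic skin-muscle, infected with the virus. Endpoint is the minimum inhibitory concentration that reduces virus-induced cytopathicity by 50%. Values are averages of at least two separate experiments.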

MDCK [4] = assay: Antiviral activity tested against influenza A,H1N1 virus infected MDCK cell lines.; settings: Canis lupus familiaris
HeLa [5] = assay: Antiviral activity of compound was tested against morphology virus infected HeLa cell lines.; settings: Homo sapiens
MDCK [6] = assay: Antiviral activity of compound was tested against influenza A,H3N2 virus infected MDCK cell lines.; settings: Canis lupus familiaris
HEL [7] = assay: Antiviral activity of compound was tested against TK-VZV virus infected HEL cell lines.; settings: Homo sapiens; summary of the method: as §1
CCRF-CEM [8] = assay: Antiviral activity of compound was tested against HIV-1 virus infected CEM cell lines.; settings: Homo sapiens
Vero [9] = assay: Antiviral activity of compound was tested against morphology virus infected Vero cell lines.; settings: Chlorocebus sabaeus
HeLa [10] = assay: Antiviral activity of compound was tested against stomatitis virus infected HeLa cell lines.; settings: Homo sapiens; summary of the method: as §1
HEL [11] = assay: Antiviral activity of compound was tested against TK+VZV virus infected HEL cell lines.; settings: Homo sapiens; summary of the method: as §1
MDCK [12] = assay: Antiviral activity of compound was tested against morphology virus infected MDCK cell lines.; settings: Canis lupus familiaris
CCRF-CEM [13] = assay: Antiviral activity of compound was tested against viability virus infected CEM cell lines.; settings: Homo sapiens
HeLa [14] = assay: Antiviral activity of compound was tested against Coxsackie B4 virus infected HeLa cell lines.; settings: Homo sapiens; summary of the method: as §1
MDCK [15] = assay: Antiviral activity of compound was tested against influenza […] virus infected MDCK cell lines; settings: Canis lupus familiaris
CCRF-CEM [16] = assay: Antiviral activity of compound were tested against HIV-2 virus infected CEM cell lines.; settings: Homo sapiens
[17] = Antiviral activity against influenza A,H2N2 virus infected MDCK cell lines.
HEF [18] = assay: Antiviral activity of compound was tested against vesicular virus infected HEF cell lines.; settings: Homo sapiens; summary of the method: as §2
HEF [19] = assay: Antiviral activity of compound was tested against morphology virus infected HEF cell lines.; settings: Homo sapiens
Vero [20] = assay: Antiviral activity of compound was tested against sindbis virus infected vero cell lines.; settings: Chlorocebus sabaeus; summary of the method: as §1
HEL [21] = assay: Antiviral activity of compound was tested against proliferation virus infected HEL cell lines.; settings: Homo sapiens
HEF [22] = assay: Antiviral activity of compound was tested against TK-HSV-1 virus infected HEF cell lines.; settings: Homo sapiens; summary of the method: as §2
Vero [23] = assay: Antiviral activity of compound was tested against reo1 virus infected vero cell lines.; settings: Chlorocebus sabaeus; summary of the method: as §1
HEF [24] = assay: Antiviral activity of compound was tested against HSV-2 virus infected HEF cell lines.; settings: Homo sapiens; summary of the method: as §2
Vero [25] = assay: Antiviral activity of compound was tested against parainfluenza 3,[…] virus infected Vero cell lines.; settings: Chlorocebus sabaeus; summary of the method: as §1
HeLa [26] = assay: Antiviral activity of compound was tested against polio-1 virus infected HeLa cell lines.; settings: Homo sapiens; summary of the method: as §1
Vero [27] = assay: Antiviral activity of compound were tested against semliki forest virus infected vero cell lines.; settings: Chlorocebus sabaeus; summary of the method: as §1

SMILES: CN(C)CC1CCN(C23CC4CC(CC(C4)C2)C3)C1 (configuration not stated)
- MIC50 (Vero [1]): > 100 µg/mL
- MIC50 (HEL [2]): > 20 µg/mL
- MIC50 (HEF [3]): > 10 µg/mL
- MIC50 (MDCK [4]): > 36 µg/mL
- MIC50 (HeLa [5]): 400 µg/mL (≈ 1520 µM)
- MIC50 (MDCK [6]): > 100 µg/mL
- MIC50 (HEL [7]): > 50 µg/mL
- MIC50 (CCRF-CEM [8]): > 23 µg/mL
- MIC50 (Vero [9]): > 400 µg/mL
- MIC50 (HeLa [10]): > 200 µg/mL
- MIC50 (HEL [11]): > 20 µg/mL
- MIC50 (MDCK [12]): 400 µg/mL (≈ 1520 µM)
- MIC50 (CCRF-CEM [13]): 79 µg/mL (≈ 301 µM)
- MIC50 (HeLa [14]): > 200 µg/mL
- MIC50 (MDCK [15]): > 100 µg/mL
- MIC50 (CCRF-CEM [16]): > 40 µg/mL
- MIC50 [17]: 16.1 µg/mL (≈ 61.3 µM)
- MIC50 (HEF [18]): > 10 µg/mL
- MIC50 (HEF [19]): 40 µg/mL (≈ 152 µM)
- MIC50 (Vero [20]): > 100 µg/mL
- MIC50 (HEL [21]): > 50 µg/mL
- MIC50 (HEF [22]): > 10 µg/mL
- MIC50 (Vero [23]): > 100 µg/mL
- MIC50 (HEF [24]): > 10 µg/mL
- MIC50 (Vero [25]): > 100 µg/mL
- MIC50 (HeLa [26]): > 200 µg/mL
- MIC50 (Vero [27]): > 100 µg/mL
